Laboratory results taken from ChEMBL document CHEMBL1759858, “The novel anti-tumor agents of 4-triazol-1,8-naphthalimides: synthesis, cytotoxicity, DNA intercalation and photocleavage” (Eur J Med Chem, 2011).
Activity calls are given as the source filed them. The rule behind the calls is not given here.

Assays:
HeLa [1] = test: Ratio of IC50 for amonafide to compound for human HeLa cells; type: functional
HeLa [2] = test: Cytotoxicity against human HeLa cells after 48 hrs by MTT assay; type: functional, cell-based
SMMC-7721 [3] = test: Cytotoxicity against human SMMC7721 cells after 48 hrs by MTT assay; type: functional, cell-based; conditions: SMMC-7721, 48 h
Summary of the method: (§1)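 MCF-7 and 7721 cells were plated at 1 × 10⁵ cells/ml and exposed for 48 h to a concentration range of compound added from DMSO (final DMSO/medium below 0.001). MTT (5 mg/mL stock in PBS) was added for 3 h, and formazan was dissolved in SDS 200 g/L/50% formamide lysis buffer (pH 4.7). Absorbance was read at 570 nm, with ≥3 experiments. IC50 was taken from mean % absorbance plotted against concentration.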

SMMC-7721 [4] = test: Ratio of IC50 for amonafide to compound for human SMMC7721 cells; type: functional
Summary of the method: (§2)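 The ratio compares IC50s from the 48 h MTT assay on MCF-7 or 7721 cells (1 × 10⁵ cells/ml, readout at 570 nm, ≥3 experiments). Amonafide was run as the control under the same conditions, and the ratio is its IC50 divided by the compound's.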

MCF7 [5] = test: Ratio of IC50 for amonafide to compound for human MCF7 cells; type: functional; summary of the method: as §2
MCF7 [6] = test: Cytotoxicity against human MCF7 cells after 48 hrs by MTT assay; type: functional, cell-based; conditions: MCF7, 48 h; summary of the method: as §1
Nucleic Acid [7] = test: Induction of DNA cleavage measured using 2 hrs UV-irradiated Escherichia coli super coiled pBR322 DNA assessed as formation of linear form 3 DNA at 100 uM by agarose gel electrophoresis; type: nucleic-acid assay
Summary of the method: (§3)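 Supercoiled pBR322 plasmid (0.05 mM bp) in Tris-HCl (pH 7.5) was incubated with compound at 37 °C and irradiated with 365 nm UV for 2 h. Controls were DNA alone, with and without irradiation. Cleavage forms were resolved on 1% agarose gel electrophoresis.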

Nucleic Acid [8] = test: Induction of DNA cleavage measured using 2 hrs UV-irradiated Escherichia coli super coiled pBR322 DNA assessed as formation of relaxed open circular form 2 DNA at 100 uM by agarose gel electrophoresis; type: nucleic-acid assay; summary of the method: as §3
Calf thymus DNA [9] = test: Binding affinity to calf thymus DNA assessed as DNA damage at increasing compound to DNA ratio by viscosity measurement; type: nucleic-acid assay; conditions: Bos taurus
Summary of the method: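 Calf thymus DNA was dissolved in 30 mM Tris-HCl (pH 7.5), held overnight at 4 °C, sonicated for 10 min and filtered to remove insoluble material. Viscosity was then measured as the compound-to-DNA ratio was increased.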

Calf thymus DNA [10] = test: Binding affinity to calf thymus DNA assessed as induction of hypochromatic effect by spectrophotometry; type: nucleic-acid assay; conditions: Bos taurus
Summary of the method: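 UV-vis absorption spectra of a fixed compound concentration were recorded during stepwise addition of calf thymus DNA in 30 mM Tris-HCl (pH 7.5). Hypochromicity and bathochromic shift were monitored, and the binding constant was calculated from an equation applied to the absorbance data.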

Calf thymus DNA [11] = test: Binding affinity to calf thymus DNA at compound to DNA ratio of > 0.80 by circular dichroism; type: nucleic-acid assay; conditions: Bos taurus
Summary of the method: (§4)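 CD spectra were recorded on calf thymus DNA at a fixed concentration in Tris-HCl buffer (pH 7.0). Compound was titrated at R (compound/DNA) ratios of 0.02, 0.04, 0.10, 0.16, 0.20, 0.30, 0.40, 0.60, 0.80, 1.00, 1.2 and 1.40, and compared with free DNA.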

Calf thymus DNA [12] = test: Binding affinity to calf thymus DNA at compound to DNA ratio of >0.20 to < 0.80 by circular dichroism; type: nucleic-acid assay; conditions: Bos taurus; summary of the method: as §4
Calf thymus DNA [13] = test: Binding affinity to calf thymus DNA at compound to DNA ratio of <= 0.20 by circular dichroism; type: nucleic-acid assay; conditions: Bos taurus; summary of the method: as §4

SMILES | Ratio IC50 (HeLa [1]) | IC50 (HeLa [2]) [µM] | IC50 (SMMC-7721 [3]) [nM] | Ratio IC50 (SMMC-7721 [4]) | Ratio IC50 (MCF7 [5]) | IC50 (MCF7 [6]) [nM] | Activity (Nucleic Acid [7]) | Activity (Nucleic Acid [8]) | Activity (Calf thymus DNA [9]) | Kb (Calf thymus DNA [10]) [×10⁵ /M] | Activity (Calf thymus DNA [11]) | Activity (Calf thymus DNA [12]) | Activity (Calf thymus DNA [13])
CN(C)CCN1C(=O)c2cccc3c(-n4cc(-c5ccccc5)nn4)ccc(c23)C1=O | 1.7 | 1.02 | 463 | 9.2 | 5.2 | 323 | Active | Active | Active | 2.95 |  |  | 
CN(C)CCN1C(=O)c2cccc3cc(N)cc(c23)C1=O [AMONAFIDE] |  | 1.73 | 4270 |  |  | 1680 |  |  |  |  |  |  | 
CCCCN1C(=O)c2cccc3c(-n4cc(-c5ccccc5)nn4)ccc(c23)C1=O |  | 19.6 | 32900 |  |  | 19500 |  | Active |  |  |  |  | 
O=C1c2cccc3c(-n4cc(-c5ccccc5)nn4)ccc(c23)C(=O)N1CCN1CCNCC1 |  | 96.7 | 1540 |  |  | 836 |  | Active |  |  |  |  | 
CCN(CC)CCN1C(=O)c2cccc3c(-n4cc(-c5ccccc5)nn4)ccc(c23)C1=O |  | 26.9 | 1890 |  |  | 1090 | Active | Active |  |  | inactive | Active | Active
O=C1c2cccc3c(-n4cc(-c5ccccc5)nn4)ccc(c23)C(=O)N1CCO |  | > 100 | > 100000 |  |  | > 100000 |  | Active | inactive |  |  |  | 
